Experimental findings from ChEMBL document CHEMBL1275586, “Phenotypic susceptibility to bevirimat in isolates from HIV-1-infected patients without prior exposure to bevirimat” (Antimicrob Agents Chemother, 2010) are described below.

For experiment [1], the system named is Human immunodeficiency virus 1. Put plainly: Antiviral activity against Human immunodeficiency virus 1 isolate 3 harboring Gag-capsid I138L, A146P, I147L, V159I, S176A, V215L, H219Q/H, T242N, G248A, T280V, A340G and G357S mutant gene and protease L10I, T31S/T, V32I, M36I/M, S37C, R41K, M46I, F53L, I54V, R57K, L63P, I64V, A71V, V82A and L90M mutant gene infected in human MT-2 cells by XTT-assay relative to wild-type. The experiment is classed as functional, MT2. An outline of the steps:
(§1)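 Patient Gag-protease (SfoI-XmaI) fragments were ligated into the pXXLAI backbone, with colonies pooled to keep quasispecies. Virus came from 293T transfection, harvested at 2 days. MT-2 infection at 37°C used an input giving XTT signal-to-noise of 2.5–4.0 (≈MOI 0.001). Cells at ≈17,000/well with drug dilutions, 5 days, 37°C; XTT 1 h, A450–650. EC50 from % cell death; fold change vs wild-type LAI.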
A general note: Formazan colour is commonly taken as a measure of viable cells.

In experiment [2] the test system is Human immunodeficiency virus 1. As to the kind of experiment: Antiviral activity against antiretroviral-pretreated PI-resistant Human immunodeficiency virus 1 isolate 24 harboring Gag-capsid V362I mutant gene, Gag-SP-1 V370A, N372T and T375A mutant gene and deletion at T371 in Gag-SP-1 infected in human MT-2 cells by XTT assay relative to wild-type. The experiment is classed as functional, MT2. Summed up:
(§2)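 Patient-derived Gag fragments were pooled as bacterial colonies to keep quasispecies diversity and ligated into the pXXLAI (HIV-1 LAI) backbone. Virus was made by transfecting 293T cells and harvesting supernatant 2 days later. MT-2 cells were infected at 37°C with an inoculum titrated to give an XTT signal-to-noise of 2.5–4.0. Cells were plated into drug dilutions, incubated 5 days at 37°C, and read by XTT absorbance (450−650 nm). EC50 was taken from percent cell death and expressed as fold change versus wild-type LAI.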

The test system of experiment [3] is Human immunodeficiency virus 1. Put plainly: Antiviral activity against Human immunodeficiency virus 1 isolate 39 harboring Gag-capsid G357S and V362I mutant gene and Gag-SP-1 T375A mutant gene infected in human MT-2 cells by XTT assay relative to wild-type. The experiment is classed as functional, MT2. Summed up: as §1
The test system of experiment [4] is Human immunodeficiency virus 1. Put plainly: Antiviral activity against antiretroviral-pretreated PI-resistant Human immunodeficiency virus 1 isolate 29 harboring Gag-SP-1 T375A mutant gene infected in human MT-2 cells by XTT assay relative to wild-type. The experiment is classed as functional, MT2. An outline of the steps: as §2
Experiment [5] has as its system Human immunodeficiency virus 1. As to the kind of experiment: Antiviral activity against antiretroviral-pretreated Human immunodeficiency virus 1 isolate 8 infected in human MT-2 cells by XTT assay relative to wild-type. The experiment is classed as functional, MT2. An outline of the steps:
as §2

Experiment [6] deals with Human immunodeficiency virus 1. As to the kind of experiment: Antiviral activity against antiretroviral-pretreated PI-resistant Human immunodeficiency virus 1 isolate 26 harboring Gag-SP1 N372S, S373P and T375N mutant gene infected in human MT-2 cells by XTT assay relative to wild-type. The experiment is classed as functional, MT2. Summed up: as §2
In experiment [7] the test system is Human immunodeficiency virus 1. As to the kind of experiment: Antiviral activity against antiretroviral-pretreated PI-resistant Human immunodeficiency virus 1 isolate 20 harboring Gag-capsid G357S mutant gene and Gag-SP1 Q369H and I376V mutant gene infected in human MT-2 cells by XTT assay relative to wild-type. The experiment is classed as functional, MT2. An outline of the steps:
as §2

The test system of experiment [8] is Human immunodeficiency virus 1. As to the kind of experiment: Antiviral activity against Human immunodeficiency virus 1 isolate 37 harboring Gag-capsid G357S mutant gene and Gag-SP1 I376V mutant gene infected in human MT-2 cells by XTT assay relative to wild-type. The experiment is classed as functional, MT2. An outline of the steps: as §1
Experiment [9] has as its system Human immunodeficiency virus 1. As to the kind of experiment: Antiviral activity against antiretroviral-pretreated PI-resistant Human immunodeficiency virus 1 isolate 9 harboring Gag-SP1 T375N and I376V mutant gene infected in human MT-2 cells by XTT assay relative to wild-type. The experiment is classed as functional, MT2. Summed up: as §2
The test system of experiment [10] is Human immunodeficiency virus 1. Put plainly: Antiviral activity against antiretroviral-pretreated PI-resistant Human immunodeficiency virus 1 isolate 25 harboring Gag-capsid G357S mutant gene and Gag-SP-1 […] mutant gene infected in human MT-2 cells by XTT assay relative to wild-type. The experiment is classed as functional, MT2. Summed up:
as §2

In experiment [11] the test system is Human immunodeficiency virus 1. Put plainly: Antiviral activity against antiretroviral-pretreated PI-resistant Human immunodeficiency virus 1 isolate 1 harboring Gag-Sp-1 S368C, V370A and A374N mutant gene deletion at T371 in Gag-SP-1 infected in human MT-2 cells by XTT assay relative to wild-type. The experiment is classed as functional, MT2. Summed up:
as §2

For experiment [12], the system named is Human immunodeficiency virus 1. As to the kind of experiment: Antiviral activity against antiretroviral-pretreated PI-resistant Human immunodeficiency virus 1 isolate 6 harboring Gag-SP-1 V370A,S373A and A374T mutant gene infected in human MT-2 cells by XTT assay relative to wild-type. The experiment is classed as functional, MT2. Summed up:
as §2

The test system of experiment [13] is Human immunodeficiency virus 1. As to the kind of experiment: Antiviral activity against antiretroviral-pretreated PI-resistant Human immunodeficiency virus 1 isolate 10 harboring deletion at T371 of Gag-SP-1 and Gag-Sp-1 V370I, S373P and I376V mutant gene infected in human MT-2 cells by XTT assay relative to wild-type. The experiment is classed as functional, MT2. An outline of the steps: as §2

In experiment [14] the test system is Human immunodeficiency virus 1. As to the kind of experiment: Antiviral activity against Human immunodeficiency virus 1 isolate 31 harboring Gag-SP1 V370A, T371S, N372A/T, A374N/T and I376V mutant gene infected in human MT-2 cells by XTT assay relative to wild-type. The experiment is classed as functional, MT2. An outline of the steps: as §1
Experiment [15] concerns Human immunodeficiency virus 1. Put plainly: Antiviral activity against Human immunodeficiency virus 1 isolate 33 harboring Gag-SP1 S368G, V370M and S373T mutant gene infected in human MT-2 cells by XTT assay relative to wild-type. The experiment is classed as functional, MT2. An outline of the steps:
as §1

The test system of experiment [16] is Human immunodeficiency virus 1. As to the kind of experiment: Antiviral activity against Human immunodeficiency virus 1 isolate 34 harboring Gag-capsid G357S mutant gene and Gag-SP1 V370A, N372T, S373P and T375A mutant gene infected in human MT-2 cells by XTT assay relative to wild-type. The experiment is classed as functional, MT2. An outline of the steps: as §1

Experiment [17] relates to Human immunodeficiency virus 1. As to the kind of experiment: Antiviral activity against antiretroviral-pretreated PI-resistant Human immunodeficiency virus 1 isolate 23 harboring Gag-capsid G357S and V362I mutant gene, Gag-SP-1 V370A and T375A mutant gene and deletion at T371 in Gag-SP-1 infected in human MT-2 cells by XTT assay relative to wild-type. The experiment is classed as functional, MT2. Summed up:
as §2

Experiment [18] relates to Human immunodeficiency virus 1. Put plainly: Antiviral activity against Human immunodeficiency virus 1 isolate 6 harboring Gag-SP-1 V370, S373 and A374 mutant infected in human MT-2 cells by XTT-assay relative to wild-type. The experiment is classed as functional, MT2. Summed up:
as §1

Experiment [19] deals with Human immunodeficiency virus 1. Put plainly: Antiviral activity against Human immunodeficiency virus 1 isolate 6 harboring Gag-SP-1 S373 and A374 mutant infected in human MT-2 cells by XTT-assay relative to wild-type. The experiment is classed as functional, MT2. Summed up:
as §1

The subject of experiment [20] is Human immunodeficiency virus 1. As to the kind of experiment: Antiviral activity against Human immunodeficiency virus 1 isolate 8 harboring Gag-SP1 V362I mutant infected in human MT-2 cells by XTT-assay relative to wild-type. The experiment is classed as functional, MT2. Summed up: as §1
Experiment [21] deals with Human immunodeficiency virus 1. As to the kind of experiment: Antiviral activity against Human immunodeficiency virus 1 LAI Gag-[…] V362I mutant infected in human MT-2 cells by XTT-assay relative to wild-type. The experiment is classed as functional, MT2. An outline of the steps:
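Site-directed mutants were made by two-round overlap PCR into the pXXLAI (HIV-1 LAI) backbone from an individual clone, then transfected into 293T cells, with supernatant harvested at 2 days. MT-2 cells were infected at an input giving an XTT signal-to-noise of 2.5–4.0, plated at ≈17,000 cells/well with drug dilutions, and read by XTT after 5 days. EC50 from % cell death; fold change vs wild-type LAI.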

In experiment [22] the test system is Human immunodeficiency virus 1. As to the kind of experiment: Antiviral activity against antiretroviral-pretreated PI-resistant Human immunodeficiency virus 1 isolate 2 harboring Gag-SP-1 S373A, A374G and T375A mutant gene infected in human MT-2 cells by XTT assay relative to wild-type.

Structures are written as SMILES.

As to `COC(=O)N[C@H](C(=O)N[C@@H](Cc1ccccc1)[C@@H](O)CN(Cc1ccc(-c2ccccn2)cc1)NC(=O)[C@@H](NC(=O)OC)C(C)(C)C)C(C)(C)C` [ATAZANAVIR], the “fold change (FC)” value in experiment [1] turned out to be 15.1.
The same measure, in the same setting: the result for `Cc1cccc(C)c1OCC(=O)N[C@@H](Cc1ccccc1)[C@@H](O)C[C@H](Cc1ccccc1)NC(=O)[C@H](C(C)C)N1CCCNC1=O` [LOPINAVIR] reads 13.
For the molecule `C=C(C)[C@@H]1CC[C@]2(C(=O)O)CC[C@]3(C)[C@H](CC[C@@H]4[C@@]5(C)CC[C@H](OC(=O)CC(C)(C)C(=O)O)C(C)(C)[C@@H]5CC[C@]43C)[C@@H]12` [BEVIRIMAT], the “fold change (FC)” value in experiment [2] is >100; in experiment [3], >100; in experiment [4] it was >100; in [5], 1.2; in experiment [6], 1.3; in experiment [7], 2.1. Besides, the “fold change (FC)” value in experiment [8] is recorded as 4.6; in experiment [9], 4.7; in [10] it was 11; in [11], >100; in experiment [12] it was >100; in experiment [13], >100. Besides, the “fold change (FC)” value is >100 in experiment [14]; >100 in [15]; >100 in experiment [16]; >100 in experiment [17]; 0.4 in experiment [18]; >100 in experiment [19]. Moreover, the “fold change (FC)” value in [20], in experiment [21] and in experiment [22] was >100 in each case.
